For orientation: LD50 means the dose at which mortality reaches 50%. Read a high LD50 as a less toxic substance.

System in one series: not listed separately
The experiment in a line: Toxicity in ip dosed rat. The conditions noted are these: in vivo. Format: organism-based.
In the case of `COc1cc(C2C(Cl)C(=O)N2c2nnc(Cn3c4ccccc4c4ccccc43)o2)ccc1O` (stereo not drawn), the LD50 is > 1000 mg/kg.
On the same count and under the same terms, the result for `COc1cc(C2C(Cl)C(=O)N2c2nnc(Cn3c4ccccc4c4ccccc43)s2)ccc1O` (stereo not drawn) reads > 1000 mg/kg; that for `O=C1CSC(c2ccc(O)cc2O)N1c1nnc(Cn2c3ccccc3c3ccccc32)s1` (stereo not drawn), > 1000 mg/kg; that for `CN(C)c1ccc(C2SCC(=O)N2c2nnc(Cn3c4ccccc4c4ccccc43)o2)cc1` (stereo not drawn), > 1000 mg/kg.
For the molecule `O=C1C(Cl)C(c2ccc(O)cc2)N1c1nnc(Cn2c3ccccc3c3ccccc32)s1` (stereo not drawn), the LD50 is > 1000 mg/kg.
With `O=C1CSC(c2ccccc2Br)N1c1nnc(Cn2c3ccccc3c3ccccc32)s1` (stereo not drawn), the LD50 was > 1600 mg/kg.
Still for that read-out and setting: then `CN(C)c1ccc(C2C(Cl)C(=O)N2c2nnc(Cn3c4ccccc4c4ccccc43)s2)cc1` (stereo not drawn), with > 1000 mg/kg; and `CN(C)c1ccc(/C=N/c2nnc(Cn3c4ccccc4c4ccccc43)s2)cc1`, with > 1000 mg/kg.
Regarding `Brc1ccccc1/C=N/c1nnc(Cn2c3ccccc3c3ccccc32)o1`, the LD50 is > 1000 mg/kg.
On to `Brc1ccccc1/C=N/c1nnc(Cn2c3ccccc3c3ccccc32)s1`, for which the LD50 is > 1000 mg/kg.
For the molecule `O=C1CSC(c2ccc(O)cc2O)N1c1nnc(Cn2c3ccccc3c3ccccc32)o1` (stereo not drawn), the LD50 was > 1000 mg/kg.
For the molecule `O=C1CSC(c2ccc(O)cc2)N1c1nnc(Cn2c3ccccc3c3ccccc32)o1` (stereo not drawn), the LD50 was > 1000 mg/kg.
Turning to `COc1cc(/C=N/c2nnc(Cn3c4ccccc4c4ccccc43)s2)ccc1O`, the LD50 is > 1000 mg/kg.
Regarding `COc1cc(C2SCC(=O)N2c2nnc(Cn3c4ccccc4c4ccccc43)o2)ccc1O` (stereo not drawn), the LD50 is > 1000 mg/kg.
Same read-out and setting: the result for `O=C1C(Cl)C(c2ccc(O)cc2O)N1c1nnc(Cn2c3ccccc3c3ccccc32)s1` (stereo not drawn) reads > 1000 mg/kg; that for `Oc1ccc(/C=N/c2nnc(Cn3c4ccccc4c4ccccc43)o2)c(O)c1`, > 1000 mg/kg; that for `COc1cc(/C=N/c2nnc(Cn3c4ccccc4c4ccccc43)o2)ccc1O`, > 1000 mg/kg.
Regarding `O=C1C(Cl)C(c2ccccc2Br)N1c1nnc(Cn2c3ccccc3c3ccccc32)s1` (stereo not drawn), the LD50 is > 1000 mg/kg.
The same measure, in the same setting: then `CN(C)c1ccc(C2SCC(=O)N2c2nnc(Cn3c4ccccc4c4ccccc43)s2)cc1` (stereo not drawn), with > 1000 mg/kg.
The same measure, in the same setting: then `Oc1ccc(/C=N/c2nnc(Cn3c4ccccc4c4ccccc43)o2)cc1`, with > 1000 mg/kg; and `O=C1CSC(c2ccc(O)cc2)N1c1nnc(Cn2c3ccccc3c3ccccc32)s1` (stereo not drawn), with > 1000 mg/kg; and `O=C1C(Cl)C(c2ccc(O)cc2)N1c1nnc(Cn2c3ccccc3c3ccccc32)o1` (stereo not drawn), with > 1000 mg/kg.
Still for that read-out and setting: then `Oc1ccc(/C=N/c2nnc(Cn3c4ccccc4c4ccccc43)s2)cc1`, with > 1000 mg/kg; and `O=C1C(Cl)C(c2ccccc2Br)N1c1nnc(Cn2c3ccccc3c3ccccc32)o1` (stereo not drawn), with > 1000 mg/kg.
As for `Oc1ccc(/C=N/c2nnc(Cn3c4ccccc4c4ccccc43)s2)c(O)c1`, the 50% lethal dose (LD50) was > 1000 mg/kg.
As for `COc1cc(C2SCC(=O)N2c2nnc(Cn3c4ccccc4c4ccccc43)s2)ccc1O` (stereo not drawn), the LD50 is > 1000 mg/kg.
For the molecule `CN(C)c1ccc(C2C(Cl)C(=O)N2c2nnc(Cn3c4ccccc4c4ccccc43)o2)cc1` (stereo not drawn), the LD50 was > 1000 mg/kg.
Same read-out and setting: then `CN(C)c1ccc(/C=N/c2nnc(Cn3c4ccccc4c4ccccc43)o2)cc1`, with > 1000 mg/kg; and `O=C1C(Cl)C(c2ccc(O)cc2O)N1c1nnc(Cn2c3ccccc3c3ccccc32)o1` (stereo not drawn), with > 1000 mg/kg.
`O=C1CSC(c2ccccc2Br)N1c1nnc(Cn2c3ccccc3c3ccccc32)o1` (stereo not drawn): the LD50 is > 1000 mg/kg.

The test system of a further series is Rattus norvegicus. The experiment in a line: Toxicity in rat assessed as time spent on rotarod at 40 mg/kg, ip by rotarod test. Particulars: in vivo. Format: organism-based. On the set-up: dose 40 mg/kg, route intraperitoneal. Put shortly: (§1)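 Rats dosed i.p.: test agents at 40 mg/kg, with a propylene glycol group at 0.5 mL. Rotarod performance test, recorded as mean time in seconds on the rod.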
(In general: Falling from the rotarod earlier than controls is read as motor impairment.)
With `COc1cc(C2C(Cl)C(=O)N2c2nnc(Cn3c4ccccc4c4ccccc43)o2)ccc1O` (stereo not drawn), the Time amounted to 102.4 s.
`COc1cc(C2C(Cl)C(=O)N2c2nnc(Cn3c4ccccc4c4ccccc43)s2)ccc1O` (stereo not drawn): the Time stood at 102.4 s.
Consider `O=C1CSC(c2ccc(O)cc2O)N1c1nnc(Cn2c3ccccc3c3ccccc32)s1` (stereo not drawn), for which the Time is reported as 102.2 s.
Still for that read-out and setting: the result for `CN(C)c1ccc(C2SCC(=O)N2c2nnc(Cn3c4ccccc4c4ccccc43)o2)cc1` (stereo not drawn) reads 104.2 s; that for `O=C1C(Cl)C(c2ccc(O)cc2)N1c1nnc(Cn2c3ccccc3c3ccccc32)s1` (stereo not drawn), 102 s.
On the same count and under the same terms, the result for `O=C1CSC(c2ccccc2Br)N1c1nnc(Cn2c3ccccc3c3ccccc32)s1` (stereo not drawn) reads 96 s; that for `CN(C)c1ccc(C2C(Cl)C(=O)N2c2nnc(Cn3c4ccccc4c4ccccc43)s2)cc1` (stereo not drawn), 106 s; that for `CN(C)c1ccc(/C=N/c2nnc(Cn3c4ccccc4c4ccccc43)s2)cc1`, 110.2 s.
Turning to `Brc1ccccc1/C=N/c1nnc(Cn2c3ccccc3c3ccccc32)o1`, the Time came out at 110.8 s.
`Brc1ccccc1/C=N/c1nnc(Cn2c3ccccc3c3ccccc32)s1`: the Time is 106.8 s.
Same read-out and setting: then `O=C1CSC(c2ccc(O)cc2O)N1c1nnc(Cn2c3ccccc3c3ccccc32)o1` (stereo not drawn), with 104.4 s; and `O=C1CSC(c2ccc(O)cc2)N1c1nnc(Cn2c3ccccc3c3ccccc32)o1` (stereo not drawn), with 104.6 s; and `COc1cc(/C=N/c2nnc(Cn3c4ccccc4c4ccccc43)s2)ccc1O`, with 106.8 s.
As for `COc1cc(C2SCC(=O)N2c2nnc(Cn3c4ccccc4c4ccccc43)o2)ccc1O` (stereo not drawn), the Time is on record as 102.8 s.
As to `O=C1C(Cl)C(c2ccc(O)cc2O)N1c1nnc(Cn2c3ccccc3c3ccccc32)s1` (stereo not drawn), the Time was 102.2 s.
Still for that read-out and setting: the result for `Oc1ccc(/C=N/c2nnc(Cn3c4ccccc4c4ccccc43)o2)c(O)c1` reads 114.8 s.
Same read-out and setting: then `COc1cc(/C=N/c2nnc(Cn3c4ccccc4c4ccccc43)o2)ccc1O`, with 112.2 s; and `O=C1C(Cl)C(c2ccccc2Br)N1c1nnc(Cn2c3ccccc3c3ccccc32)s1` (stereo not drawn), with 98 s.
`CN(C)c1ccc(C2SCC(=O)N2c2nnc(Cn3c4ccccc4c4ccccc43)s2)cc1` (stereo not drawn): the Time turned out to be 104 s.
For the molecule `Oc1ccc(/C=N/c2nnc(Cn3c4ccccc4c4ccccc43)o2)cc1`, the Time is on record as 116.4 s.
On the same count and under the same terms, then `O=C1CSC(c2ccc(O)cc2)N1c1nnc(Cn2c3ccccc3c3ccccc32)s1` (stereo not drawn), with 100.6 s; and `O=C1C(Cl)C(c2ccc(O)cc2)N1c1nnc(Cn2c3ccccc3c3ccccc32)o1` (stereo not drawn), with 104.6 s.
The same measure, in the same setting: the result for `Oc1ccc(/C=N/c2nnc(Cn3c4ccccc4c4ccccc43)s2)cc1` reads 108.8 s.
Same read-out and setting: the result for `O=C1C(Cl)C(c2ccccc2Br)N1c1nnc(Cn2c3ccccc3c3ccccc32)o1` (stereo not drawn) reads 98.8 s.
As to `Oc1ccc(/C=N/c2nnc(Cn3c4ccccc4c4ccccc43)s2)c(O)c1`, the Time was 108.6 s.
Same read-out and setting: the result for `COc1cc(C2SCC(=O)N2c2nnc(Cn3c4ccccc4c4ccccc43)s2)ccc1O` (stereo not drawn) reads 98.8 s; that for `CN(C)c1ccc(C2C(Cl)C(=O)N2c2nnc(Cn3c4ccccc4c4ccccc43)o2)cc1` (stereo not drawn), 100.2 s; that for `CN(C)c1ccc(/C=N/c2nnc(Cn3c4ccccc4c4ccccc43)o2)cc1`, 114 s.
Still for that read-out and setting: the result for `O=C1C(Cl)C(c2ccc(O)cc2O)N1c1nnc(Cn2c3ccccc3c3ccccc32)o1` (stereo not drawn) reads 106.4 s.
In the case of `O=C1CSC(c2ccccc2Br)N1c1nnc(Cn2c3ccccc3c3ccccc32)o1` (stereo not drawn), the Time stood at 96.6 s.

The test system of a further series is Rattus norvegicus. The experiment in a line: Anticonvulsant activity in rat assessed as protection against maximal electric shock-induced seizures at 40 mg/kg, ip. The conditions noted are these: route intraperitoneal. It is filed as functional. The method in brief:
(§2)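 Rats dosed i.p.: test agents at 40 mg/kg, with a propylene glycol group at 0.5 mL. Maximal electroshock (MES) seizure test, scored as % seizure protection.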
In the case of `COc1cc(C2C(Cl)C(=O)N2c2nnc(Cn3c4ccccc4c4ccccc43)o2)ccc1O` (stereo not drawn), the Activity was determined as 50%.
For the molecule `COc1cc(C2C(Cl)C(=O)N2c2nnc(Cn3c4ccccc4c4ccccc43)s2)ccc1O` (stereo not drawn), the Activity was 70%.
In the case of `O=C1CSC(c2ccc(O)cc2O)N1c1nnc(Cn2c3ccccc3c3ccccc32)s1` (stereo not drawn), the Activity turned out to be 70%.
The same measure, in the same setting: the result for `CN(C)c1ccc(C2SCC(=O)N2c2nnc(Cn3c4ccccc4c4ccccc43)o2)cc1` (stereo not drawn) reads 60%.
On the same count and under the same terms, the result for `O=C1C(Cl)C(c2ccc(O)cc2)N1c1nnc(Cn2c3ccccc3c3ccccc32)s1` (stereo not drawn) reads 60%; that for `O=C1CSC(c2ccccc2Br)N1c1nnc(Cn2c3ccccc3c3ccccc32)s1` (stereo not drawn), 90%.
`CN(C)c1ccc(C2C(Cl)C(=O)N2c2nnc(Cn3c4ccccc4c4ccccc43)s2)cc1` (stereo not drawn): the Activity worked out at 50%.
Regarding `CN(C)c1ccc(/C=N/c2nnc(Cn3c4ccccc4c4ccccc43)s2)cc1`, the Activity came to 40%.
Same read-out and setting: then `Brc1ccccc1/C=N/c1nnc(Cn2c3ccccc3c3ccccc32)o1`, with 30%.
For the molecule `Brc1ccccc1/C=N/c1nnc(Cn2c3ccccc3c3ccccc32)s1`, the Activity is reported as 60%.
As for `O=C1CSC(c2ccc(O)cc2O)N1c1nnc(Cn2c3ccccc3c3ccccc32)o1` (stereo not drawn), the Activity came to 60%.
Regarding `O=C1CSC(c2ccc(O)cc2)N1c1nnc(Cn2c3ccccc3c3ccccc32)o1` (stereo not drawn), the Activity is on record as 60%.
Take `COc1cc(/C=N/c2nnc(Cn3c4ccccc4c4ccccc43)s2)ccc1O`: the Activity came to 50%.
On the same count and under the same terms, the result for `COc1cc(C2SCC(=O)N2c2nnc(Cn3c4ccccc4c4ccccc43)o2)ccc1O` (stereo not drawn) reads 70%; that for `O=C1C(Cl)C(c2ccc(O)cc2O)N1c1nnc(Cn2c3ccccc3c3ccccc32)s1` (stereo not drawn), 50%; that for `Oc1ccc(/C=N/c2nnc(Cn3c4ccccc4c4ccccc43)o2)c(O)c1`, 30%.
Still for that read-out and setting: the result for `COc1cc(/C=N/c2nnc(Cn3c4ccccc4c4ccccc43)o2)ccc1O` reads 30%; that for `O=C1C(Cl)C(c2ccccc2Br)N1c1nnc(Cn2c3ccccc3c3ccccc32)s1` (stereo not drawn), 80%; that for `CN(C)c1ccc(C2SCC(=O)N2c2nnc(Cn3c4ccccc4c4ccccc43)s2)cc1` (stereo not drawn), 60%.
Regarding `Oc1ccc(/C=N/c2nnc(Cn3c4ccccc4c4ccccc43)o2)cc1`, the Activity amounted to 20%.
On to `O=C1CSC(c2ccc(O)cc2)N1c1nnc(Cn2c3ccccc3c3ccccc32)s1` (stereo not drawn), for which the Activity is 60%.
Turning to `O=C1C(Cl)C(c2ccc(O)cc2)N1c1nnc(Cn2c3ccccc3c3ccccc32)o1` (stereo not drawn), the Activity came to 40%.
As to `Oc1ccc(/C=N/c2nnc(Cn3c4ccccc4c4ccccc43)s2)cc1`, the Activity came to 40%.
For the molecule `O=C1C(Cl)C(c2ccccc2Br)N1c1nnc(Cn2c3ccccc3c3ccccc32)o1` (stereo not drawn), the Activity stood at 60%.
The same measure, in the same setting: the result for `Oc1ccc(/C=N/c2nnc(Cn3c4ccccc4c4ccccc43)s2)c(O)c1` reads 50%; that for `COc1cc(C2SCC(=O)N2c2nnc(Cn3c4ccccc4c4ccccc43)s2)ccc1O` (stereo not drawn), 70%.
Take `CN(C)c1ccc(C2C(Cl)C(=O)N2c2nnc(Cn3c4ccccc4c4ccccc43)o2)cc1` (stereo not drawn): the Activity turned out to be 40%.
As to `CN(C)c1ccc(/C=N/c2nnc(Cn3c4ccccc4c4ccccc43)o2)cc1`, the Activity is given as 20%.
On the same count and under the same terms, then `O=C1C(Cl)C(c2ccc(O)cc2O)N1c1nnc(Cn2c3ccccc3c3ccccc32)o1` (stereo not drawn), with 50%.
Turning to `O=C1CSC(c2ccccc2Br)N1c1nnc(Cn2c3ccccc3c3ccccc32)o1` (stereo not drawn), the Activity stood at 70%.

For another series, the system named is Rattus norvegicus. The experiment in a line: Toxicity in rat assessed as time spent on rotarod at 0.5 mL, ip by rotarod test. Format: organism-based. Particulars: in vivo. The method in brief:
as §1
In the case of `CC(O)CO` (stereo not drawn) [PROPYLENE GLYCOL], the Time is given as 120 s.

The test system of another series is Rattus norvegicus. The experiment in a line: Anticonvulsant activity in rat assessed as protection against maximal electric shock-induced seizures at 0.5 mL, ip. Format: functional.
Settings: not given
Put shortly: as §2
Consider `O=C(CCCN1CCC(O)(c2ccc(Cl)cc2)CC1)c1ccc(F)cc1` [HALOPERIDOL], for which the Activity was 0%.
Same read-out and setting: the result for `CC(O)CO` (stereo not drawn) [PROPYLENE GLYCOL] reads 0%.

These data come from ChEMBL document CHEMBL1177859, “Synthesis and antipsychotic and anticonvulsant activity of some new substituted oxa/thiadiazolylazetidinonyl/thiazolidinonylcarbazoles” (Eur J Med Chem, 2010).
